Bioassay records as filed in PubChem.
Casp6 inh – human caspase-6 inhibitors, primary screen, biochemical, VEID-R110 fluorescence, single point, set 2; purified caspase-6, Z-VEID-R110 cleavage fluorescence; P55212; 350,000 compounds, 0.53% hits; inhibition, % at 12.5 µM;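 active = mean inhibition across replicates at least about 35%, with every replicate also reaching that limit, limit read from the data; inconclusive = only one of the two criteria met; inactive = neither criterion met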
Wnt bcat act – Wnt/beta-catenin pathway activators, primary screen, cell-based, plate reader, single point; Wnt/beta-catenin reporter cell assay, activator; activation, % at 9.35 µM; 300,000 compounds, 1.2% hits; in the data active = activation above about 30%, passing the limit was not always enough; inconclusive = no clear call, values can overlap the other calls
MITF act – activators of MITF-driven TRPM1 promoter reporter, primary screen, cell-based, SK-MEL-5, luciferase, single point. SK-MEL-5 TRPM1-promoter luciferase, 24 h; % of positive control, neutral wells = 0. activation, % at 12.5 µM. 300,000 compounds, 0.75% hits. AID 588334, 2011;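 active = mean activation of at least 80% with every replicate also reaching 80%; inconclusive = mean reaches 80% but some replicate falls short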
esBAF inh – Bmi1 luciferase reporter increase in mESCs, primary screen, esBAF inhibitor project, mouse ES cells, Bmi1 luciferase knock-in, single point | 24 h; 100% = twice the neutral-well signal | reporter increase, % at 12.5 µM | 350,000 compounds, 2% hits | AID 602393, 2012; in the data active = activation above about 40%; inconclusive = no clear call, values can overlap the other calls;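 note: a rise in the Bmi1 reporter signal indicates esBAF inhibition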
Xi reactivation – activators of inactive X chromosome reactivation, primary screen, imaging, XiGFP fibroblasts, GFP high-content imaging, set 2 | XiGFP mouse fibroblasts, % GFP-positive cells imaging, 3 d; cells co-treated with 5-aza-dC sensitizer; scaled so ellipticine positive control = 100% | activation, % at 7.58 µM | 360,000 compounds, 0.055% hits;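 active = mean normalized replicate activation at least 10% and every replicate at or above 10%; inconclusive = only one of the two criteria met; inactive = mean below 10% and not all replicates reach 10%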
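System: SV40-immortalized XiGFP fibroblast cells, line 68-5-11 / Incubation: 3-day compound exposure, then 15 min fixation at room temperature / Compound: single concentration per compound, delivered by pin transfer / Buffer or medium: DMEM plus 5-aza-dC sensitizer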
NSD2 inh – NSD2 histone methyltransferase inhibitors, primary screen, biochemical, AlphaScreen, single concentration, set 2; 310,000 compounds, 0.54% hits; NSD2 peptide methylation, 120 min; Histone-lysine N-methyltransferase NSD2 (Homo sapiens), O96028; AID 743445, 2014; inhibition, % at 12.5 µM; in the data active = inhibition above about 50%
Target sequence (O96028 whole entry, looked up): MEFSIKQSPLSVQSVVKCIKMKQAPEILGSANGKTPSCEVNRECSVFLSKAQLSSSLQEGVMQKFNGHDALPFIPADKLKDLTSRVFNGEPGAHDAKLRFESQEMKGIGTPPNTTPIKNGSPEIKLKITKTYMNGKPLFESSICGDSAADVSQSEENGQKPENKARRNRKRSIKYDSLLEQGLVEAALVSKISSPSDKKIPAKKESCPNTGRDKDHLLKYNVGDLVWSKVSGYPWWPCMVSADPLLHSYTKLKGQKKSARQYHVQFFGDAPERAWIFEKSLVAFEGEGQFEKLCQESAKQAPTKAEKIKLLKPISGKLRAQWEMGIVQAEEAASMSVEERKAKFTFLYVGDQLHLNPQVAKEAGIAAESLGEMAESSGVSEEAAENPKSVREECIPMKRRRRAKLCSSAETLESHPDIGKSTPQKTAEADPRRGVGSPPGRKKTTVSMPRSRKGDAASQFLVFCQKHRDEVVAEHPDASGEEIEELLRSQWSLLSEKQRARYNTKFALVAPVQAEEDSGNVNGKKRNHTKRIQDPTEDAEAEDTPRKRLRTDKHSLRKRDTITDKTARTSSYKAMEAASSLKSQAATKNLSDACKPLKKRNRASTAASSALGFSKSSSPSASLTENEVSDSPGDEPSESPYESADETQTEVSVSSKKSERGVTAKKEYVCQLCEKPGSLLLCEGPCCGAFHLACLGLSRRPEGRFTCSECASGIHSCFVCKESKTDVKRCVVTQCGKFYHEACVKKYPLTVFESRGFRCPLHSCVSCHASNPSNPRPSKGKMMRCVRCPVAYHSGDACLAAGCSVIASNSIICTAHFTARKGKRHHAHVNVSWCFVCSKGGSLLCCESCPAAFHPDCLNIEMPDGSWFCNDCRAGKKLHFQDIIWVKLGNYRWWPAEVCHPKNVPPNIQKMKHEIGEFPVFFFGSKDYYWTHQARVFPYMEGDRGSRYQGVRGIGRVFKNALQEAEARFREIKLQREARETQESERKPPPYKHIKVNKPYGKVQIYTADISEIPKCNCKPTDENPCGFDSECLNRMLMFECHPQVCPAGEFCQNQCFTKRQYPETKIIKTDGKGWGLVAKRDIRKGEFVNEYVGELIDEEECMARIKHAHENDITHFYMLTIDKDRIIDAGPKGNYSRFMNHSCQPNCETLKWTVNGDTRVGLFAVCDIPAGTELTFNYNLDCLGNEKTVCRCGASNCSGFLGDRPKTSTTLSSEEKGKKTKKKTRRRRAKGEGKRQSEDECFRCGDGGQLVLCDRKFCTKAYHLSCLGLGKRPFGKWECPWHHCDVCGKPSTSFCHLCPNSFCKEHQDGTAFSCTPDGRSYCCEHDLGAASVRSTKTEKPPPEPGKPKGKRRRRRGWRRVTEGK
esBAF Ring1 qPCR – Ring1 mRNA increase in mouse ESCs, confirmation, esBAF inhibitor project, cell-based, mouse ESC, RT-qPCR, cherry-pick; shares compounds with esBAF inh; mouse ESC E14, Ring1 mRNA RT-qPCR fold change; fold change at 33 µM; 550 tested, under 10 active;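 active = Ring1 gene expression raised more than 2-fold over untreated cells in both replicates at either tested dose; inconclusive = only one replicate above 2-fold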;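 note: Ring1 transcript normalised to actin housekeeping signal by TaqMan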
Fgf4 repress – Fgf4 mRNA decrease in mouse ESCs, confirmation, esBAF inhibitor project, cell-based, mouse ESC, RT-qPCR, cherry-pick; 550 compounds, 4% hits; shares compounds with esBAF inh; mouse ESC E14, Fgf4 mRNA qPCR fold change; stronger effect = lower value; Fgf4 expression fold change at 33 µM;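 active = Fgf4 expression under 0.8 fold of control in both repeat measurements at one or both tested doses; inconclusive = under 0.8 fold in just a single repeat measurement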;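 note: Fgf4 transcript normalised to actin in duplex TaqMan qPCR; cells exposed to compound for 24 h before lysis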
esBAF Bmi1 qPCR – esBAF inhibition via Bmi1 de-repression, confirmation, cell-based, RT-qPCR, mouse ESC, single point, cherry-pick | 550 tested, under 10 active | shares compounds with esBAF inh | fold change at 33 µM | mouse ESE14 ES cells, Bmi1 mRNA qPCR fold; stronger effect = higher value;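 active = Bmi1 expression fold change above 6 at either tested concentration, seen in replicate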
A549 tox SP – A549 cell cytotoxicity, cytotoxicity control, plate reader, single point, cherry-pick. shares compounds with esBAF inh. cell viability change % (negative = cytotoxic), % at 25 µM, hits read low. 550 tested, under 10 active; call rule not given here
HepG2 cytotox SP – HepG2 cell cytotoxicity, cytotoxicity control, plate reader, single point, cherry-pick; activity change, negative = inhibition, % at 25 µM; AID 743189, 2013; stronger effect = lower value; 550 compounds, 4% hits; shares compounds with esBAF inh; in the data active = activity change below about -50%
HEK293 cytotox SP – HEK293 cell cytotoxicity, cytotoxicity control, plate reader, single point, cherry-pick; shares compounds with esBAF inh; activity change, negative = inhibition, % at 25 µM, hits read low; 550 compounds, 3% hits; in the data active = activity change below about -38%, passing the limit was not always enough
Hits are given with their value; - = inactive; ? = inconclusive; . = not tested or not shown. Rows were chosen to be rich in hits. Some 3% of all compounds tested hit in one or more screens of this group.

SMILES	Casp6 inh	Wnt bcat act	MITF act	esBAF inh	Xi reactivation	NSD2 inh	esBAF Ring1 qPCR	Fgf4 repress	esBAF Bmi1 qPCR	A549 tox SP	HepG2 cytotox SP	HEK293 cytotox SP
Cn1c(-c2ncc(F)cc2F)cc2onc(-c3c(F)cccc3Cl)c2c1=O	-	39.8	87.5	90.6	-	.	-	?	-	-	-	-
Cc1ccc(-c2nnc(/C=C/c3ccccc3)o2)cc1	-	-	-	.	-	-	.	.	.	.	.	.
CCNC(=O)C[C@@H]1CC[C@@H]2[C@H](COc3ccc(NC(=O)Nc4ccc(Cl)cc4)cc3C(=O)N2C)O1	-	.	.	-	-	.	.	.	.	.	.	.
Cc1noc(C)c1NC(=O)N(C)C[C@H]1Oc2ccc(NC(=O)CCN3CCOCC3)cc2C(=O)N([C@@H](C)CO)C[C@H]1C	-	.	.	-	-	.	.	.	.	.	.	.
Cc1ccc(NC(=O)c2ccc3c(=O)n4c(nc3c2)CCC4)cc1F	-	52.5	-	66.9	-	-	-	?	-	-	-	-
COc1ccc(C(=O)Nc2cc3c4c(c2)CC(=O)N4CCC3)c(OC)c1	.	.	86.5	66.9	.	-	-	-	-	-	-	-
O=C(Nc1cccc2ccccc12)c1cnccn1	.	.	-	63.2	.	-	-	-	-	-	-	-
Cc1cc(NC(=O)Nc2ccc3c(ccn3C)c2)sn1	-	-	105.9	81.0	-	.	-	-	-	-	-	-
CCCNC(=O)N1CC2(CN(S(C)(=O)=O)C2)c2c(n(C)c3cc(OC)ccc23)[C@H]1CO	-	.	.	.	?	.	.	.	.	.	.	.
COc1cccc(NC(=O)N2C[C@H](O)COC[C@H]3O[C@H](CC(=O)NCCCN4CCOCC4)CC[C@@H]32)c1	-	.	.	-	-	.	.	.	.	.	.	.
Cc1cccc(NC(=O)c2ccccn2)c1C	.	36.3	-	62.8	.	-	-	-	-	-	-	-
Cn1cnc(S(=O)(=O)N[C@@H]2CC[C@H](CC(=O)Nc3ccc(-c4ccccc4)cc3)O[C@@H]2CO)c1	-	.	.	-	-	.	.	.	.	.	.	.
CN(C(=O)c1ccc2c(Cl)c3c(nc2c1)CCC3)c1ccccc1	-	-	.	87.9	-	.	-	-	-	-	-	-
C[C@H]1CN([C@@H](C)CO)C(=O)Cc2cc(NC(=O)CCC(F)(F)F)ccc2O[C@@H]1CN(C)C(=O)Nc1cccc2ccccc12	-	.	.	-	-	.	.	.	.	.	.	.
COc1ccc(OCc2cc(C(=O)N(Cc3nccn3C)C(C)C)no2)c2ccccc12	-	-	-	70.4	-	-	-	-	-	-	-	-
CC(C)c1ccc(CNNC(=O)c2ccccc2)cc1	-	-	-	69.8	-	-	-	-	-	-	-	-
COCC#Cc1ccc2c(c1)O[C@@H](CN(C)S(=O)(=O)c1ccc(C)cc1)[C@H](C)CN([C@H](C)CO)S2(=O)=O	-	.	.	-	-	.	.	.	.	.	.	.
CSCc1nc2sc(C(=O)Nc3nc(C)cs3)c(C)c2c(=O)[nH]1	-	-	-	59.9	-	-	-	-	-	-	-	-
C[C@H](O)C#Cc1cnc2c(c1)C(=O)N([C@H](C)CO)C[C@H](C)[C@@H](CN(C)C(=O)CN1CCOCC1)O2	-	.	.	-	-	.	.	.	.	.	.	.
O=C(c1ccncc1)N(c1ccc(N2CCOCC2)cc1)C(c1ccccc1)c1nc2ccccc2[nH]1 (configuration not stated)	-	-	.	47.8	-	.	-	-	-	-	-	-
CCCc1nc2c3ccccc3ccn2c1Cc1ccc(C)cc1	-	-	.	100.7	-	.	-	-	-	-	-56.2	-
Cc1cc(Cl)c(O)c(-n2nc3ccccc3n2)c1	-	-	-	60.9	-	-	-	-	-	-	-	-
CN1C(=O)c2cc(NC(=O)C3CCC3)ccc2OC[C@H]2O[C@H](CC(=O)NCCc3ccncc3)CC[C@@H]21	-	.	.	.	-	.	.	.	.	.	.	.
COc1ccc2c3c(n(C)c2c1)[C@H](CO)N(Cc1ccccc1)CC31CCN(C(=O)c2ccccc2F)CC1	-	.	.	.	-	.	.	.	.	.	.	.
CCOc1ncccc1C(=O)OCC(=O)Nc1cccc(C(C)=O)c1	.	.	-	-	.	-	.	.	.	.	.	.
SMILES	Casp6 inh	Wnt bcat act	MITF act	esBAF inh	Xi reactivation	NSD2 inh	esBAF Ring1 qPCR	Fgf4 repress	esBAF Bmi1 qPCR	A549 tox SP	HepG2 cytotox SP	HEK293 cytotox SP
O=C(Cc1ccccc1)N/N=C/c1ccccc1OCc1ccc(Cl)cc1	.	.	-	100.5	.	-	-	?	-	-	-	-
COc1ccc(-c2cnc(C(O)c3ccccc3)[nH]2)cc1 (configuration not stated)	-	-	.	64.7	-	-	-	-	-	-	-	-
Cc1ccccc1NC(=O)c1ccc2c(c1)N(C)CCS2	-	-	.	79.5	-	.	-	-	-	-	-	-
Cc1cc(NCc2ccccn2)n2ncc(-c3ccc(Cl)cc3)c2n1	-	?	.	.	-	-	.	.	.	.	.	.
O=C(Nc1ccc(F)c(Cl)c1)c1cc(C2CCCN(C(=O)C3CC3)C2)on1 (configuration not stated)	-	38.3	.	76.6	-	-	-	-	-	-	-	-
C=CCn1cccc(C(=O)Nc2ccc(Cl)cc2)c1=O	-	-	82.3	62.8	-	-	-	-	-	-	-	-
O=C(c1ccc([N+](=O)[O-])cc1[N+](=O)[O-])N1CCc2ccccc21	-	-	.	-	-	-	.	.	.	.	.	.
COc1ccc(/C=C\c2nc(=O)c3ccccc3o2)cc1	-	-	-	-	-	-	.	.	.	.	.	.
C[C@@H]1CN([C@H](C)CO)C(=O)c2cc(NC(=O)Cc3ccccc3)ccc2O[C@@H](C)CCCCO[C@H]1CN(C)Cc1ccc2c(c1)OCO2	.	.	.	-	-	.	.	.	.	.	.	.
C(=NOCc1ccccc1)c1cccnc1	-	-	-	58.4	-	-	-	-	-	-	-	-
O=C(NCc1ccccn1)Nc1ccc(Br)cc1Cl	-	-	?	56.2	-	-	-	-	-	-	-	-
